In paper PMC11406440 (Food and chemical toxicology : an international journal …, 2024):
Values joined by “and” are separate entries in the source; they are usually repeats but may differ in a detail not shown here. Equal values may be shown once. “Also recorded” adds a separate entry of the source.

Key:
spleen cells = assay: Spleen immune phenotyping by flow cytometry; assay type: in vivo, B6C3F1 mice; settings: 28 days; for Spleen B-cells frequency / Spleen B-cells number / Spleen CD4+ frequency / Spleen CD4+ number / Spleen CD8+ frequency / Spleen CD8+ number / Spleen CD11b + Ly6C+ frequency / Spleen CD11b + Ly6C+ number / Spleen CD11b + Ly6C- frequency / Spleen CD11b + Ly6C- number / Spleen CD11b+ frequency / Spleen CD11b+ number / Spleen CD86 B-cells / Spleen CD86 DCs / Spleen Cellularity / Spleen Dendritic Cells frequency / Spleen Dendritic Cells number / Spleen MHCII B-cells / Spleen MHCII DCs / Spleen NK frequency / Spleen NK number / Spleen Neutrophils frequency / Spleen Neutrophils number: mean ± SE
Procedure, shortened: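 Female B6C3F1 mice (5/group) received 25 μl/ear of acetone vehicle or 1.25, 2.5 or 5% w/v test compound on the dorsal surface of each ear, once daily for 28 days. They were euthanized about 24 h later. Single-cell suspensions were made from both auricular dLNs, half a spleen or one ear pinna. Cells were Fc-blocked (anti-CD16/32), stained with surface antibody cocktails and acquired on an LSR II, with FMO gating controls.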

[1] = 14-days of 3 mg/kg/day oral exposure; ref Chang et al., 2018; cited from earlier work
[2] = 28 days of 20 mg/kg/d oral gavage, female mice; ref Narizzano et al., 2021; cited from earlier work
[3] = PFHxS concentration in serum and urine after dermal exposure; assay type: in vivo, B6C3F1 mice; settings: 28 days; for Urine PFHxS concentration: 5 pooled samples; for PFHxS serum concentration: 24 h after last exposure
Procedure, shortened: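 Mice received 25 μl/ear of acetone or 1.25, 2.5, 5% w/v test compound on both ears daily for 28 days. About 24 h after the last exposure, serum was taken by cardiac puncture (5 mice/group) and urine was pooled per group. Analysis was solid-phase extraction with LC/MS/MS (BEH C18, EPA method 537), linear isomer only. Serum was compared with vehicle by one-way ANOVA.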

B6C3F1 mice = assay: Histopathology; assay type: in vivo; settings: for Liver: bile, increased, hepatocyte, minimal (incidence) / Liver: hypertrophy, hepatocyte, marked (incidence) / Liver: infiltrate, mononuclear cell, mild (incidence) / Liver: infiltrate, mononuclear cell, minimal (incidence) / Liver: necrosis, mild (incidence) / Liver: necrosis, minimal (incidence) / Liver: pigment macrophage, minimal (incidence) / Spleen: decreased cellularity, lymphocyte, mild (incidence): mice affected of 5
Procedure, shortened: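 Female B6C3F1 mice (5/group) received 25 μl/ear of acetone vehicle or 1.25–5% w/v test compound daily on both ears for 28 days, with necropsy about 24 h later. Liver, half spleen, half ear pinna and right kidney were fixed in 10% formalin, paraffin-embedded, cut at 5 μm and H&E-stained. A veterinary pathologist scored them per STP guideline, grades 1 (minimal) to 5 (severe).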

NK cell function = assay: NK assay; assay type: in vivo, mice; settings: any effector to target ratios
liver = assay: Liver gene expression; assay type: in vivo, B6C3F1 mice
Procedure, shortened: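 Mice were dosed daily on both ears (25 μl/ear; acetone vehicle or 1.25, 2.5, 5% w/v) for 28 days. Half an ear pinna or the caudate liver lobe was homogenized in Buffer RLT, and total RNA was column-isolated with DNase treatment. TaqMan qPCR gave relative fold change (2−ΔΔCT) versus vehicle controls, normalized to β-actin. Liver used 4–5 mice/group, one-way ANOVA/Dunnett or Kruskal-Wallis/Dunn.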

[4] = PFHxS exposure, 28 days (discussion, approximate)
[5] = all three concentrations of PFHxS, 28 days

## O=S(=O)(O)C(F)(F)C(F)(F)C(F)(F)C(F)(F)C(F)(F)C(F)(F)F [PFHxS, Perfluorohexane sulfonic acid]
Spleen cells; 1.25% PFHxS
  Spleen B-cells frequency: 31.48 ± 0.59%
  Spleen B-cells number: 2.50 ± 0.38 x 10^7
  Spleen CD4+ frequency: 24.60 ± 0.70%
  Spleen CD4+ number: 1.95 ± 0.30 x 10^7
  Spleen CD8+ frequency: 15.12 ± 0.73%
  Spleen CD8+ number: 11.70 ± 1.45 x 10^6
  Spleen CD11b + Ly6C+ frequency: 1.11 ± 0.09%
  Spleen CD11b + Ly6C+ number: 9.05 ± 1.59 x 10^5
  Spleen CD11b + Ly6C- frequency: 2.63 ± 0.16 %
  Spleen CD11b + Ly6C- number: 21.00 ± 3.46 x 10^5
  Spleen CD11b+ frequency: 3.90 ± 0.21%
  Spleen CD11b+ number: 3.13 ± 0.51 x 10^6
  Spleen CD86 B-cells: 341.20 ± 16.00 MFI
  Spleen CD86 DCs: 1733.80 ± 46.13 MFI
  Spleen Cellularity: 7.91 ± 1.16 x 10^7
  Spleen Dendritic Cells frequency: 3.33 ± 0.32%
  Spleen Dendritic Cells number: 2.70 ± 0.48 x 10^6
  Spleen MHCII B-cells: 1334.60 ± 89.70 MFI
  Spleen MHCII DCs: 4141.40 ± 112.06 MFI
  Spleen NK frequency: 2.52 ± 0.17%
  Spleen NK number: 20.00 ± 3.26 x 10^5
  Spleen Neutrophils frequency: 1.76 ± 0.14%
  Spleen Neutrophils number: 14.00 ± 2.38 x 10^5
Spleen cells; 1.25%, 2.5%, 5% PFHxS
  Spleen eosinophils frequency and number: decrease
Spleen cells; 2.5% PFHxS
  Spleen B-cells frequency: 32.48 ± 0.37%
  Spleen B-cells number: 1.62 ± 0.19 x 10^7
  Spleen CD4+ frequency: 26.26 ± 0.79 %
  Spleen CD4+ number: 1.30 ± 0.13 x 10^7
  Spleen CD8+ frequency: 16.74 ± 0.56 %
  Spleen CD8+ number: 8.25 ± 0.73 x 10^6
  Spleen CD11b + Ly6C+ frequency: 0.72 ± 0.11 %
  Spleen CD11b + Ly6C+ number: 3.77 ± 0.85 x 10^5
  Spleen CD11b + Ly6C- frequency: 2.21 ± 0.13 %
  Spleen CD11b + Ly6C- number: 11.20 ± 1.52 x 10^5
  Spleen CD11b+ frequency: 3.07 ± 0.21 %
  Spleen CD11b+ number: 1.56 ± 0.24 x 10^6
  Spleen CD86 B-cells: 280.80 ± 10.49 MFI
  Spleen CD86 DCs: 1677.40 ± 60.65 MFI
  Spleen Cellularity: 4.99 ± 0.55 x 10^7
  Spleen Dendritic Cells frequency: 3.36 ± 0.48%
  Spleen Dendritic Cells number: 1.71 ± 0.33 x 10^6
  Spleen MHCII B-cells: 1235.60 ± 111.64 MFI
  Spleen MHCII DCs: 4003.00 ± 145.61 MFI
  Spleen NK frequency: 2.19 ± 0.06 %
  Spleen NK number: 10.90 ± 1.04 x 10^5
  Spleen Neutrophils frequency: 1.69 ± 0.21%
  Spleen Neutrophils number: 8.87 ± 2.15 x 10^5
Spleen cells; 5% PFHxS
  Spleen B-cells frequency: 30.06 ± 0.55 %
  Spleen B-cells number: 1.11 ± 0.15 x 10^7
  Spleen CD4+ frequency: 26.90 ± 0.70 %
  Spleen CD4+ number: 0.99 ± 0.12 x 10^7
  Spleen CD8+ frequency: 18.12 ± 0.59 %
  Spleen CD8+ number: 6.58 ± 0.73 x 10^6
  Spleen CD11b + Ly6C+ frequency: 0.68 ± 0.13 %
  Spleen CD11b + Ly6C+ number: 2.52 ± 0.56 x 10^5
  Spleen CD11b + Ly6C- frequency: 1.69 ± 0.13 %
  Spleen CD11b + Ly6C- number: 6.28 ± 0.91 x 10^5
  Spleen CD11b+ frequency: 2.49 ± 0.24 %
  Spleen CD11b+ number: 0.93 ± 0.15 x 10^6
  Spleen CD86 B-cells: 302.60 ± 14.79 MFI
  Spleen CD86 DCs: 1754.60 ± 67.69 MFI
  Spleen Cellularity: 3.68 ± 0.45 x 10^7
  Spleen Dendritic Cells frequency: 3.34 ± 0.31%
  Spleen Dendritic Cells number: 1.26 ± 0.20 x 10^6
  Spleen MHCII B-cells: 1093.20 ± 94.51 MFI
  Spleen MHCII DCs: 3854.60 ± 88.79 MFI
  Spleen NK frequency: 1.71 ± 0.17 %
  Spleen NK number: 6.35 ± 0.96 x 10^5
  Spleen Neutrophils frequency: 2.51 ± 0.34 %
  Spleen Neutrophils number: 9.14 ± 1.54 x 10^5
[1]
  Serum concentration: 180 µg/mL
[2]
  Serum level: 35 µg/mL
[3]; 1.25% PFHxS dermal
  Urine PFHxS concentration: 43 µg/mL
  PFHxS serum concentration: 440 µg/mL
[3]; 2.5% PFHxS dermal
  Urine PFHxS concentration: 120 µg/mL
  PFHxS serum concentration: 608 µg/mL
[3]; 5% PFHxS dermal
  Urine PFHxS concentration: 130 µg/mL
  PFHxS serum concentration: 656 µg/mL
B6C3F1 mice; 1.25% PFHxS, 28 days
  Liver: bile, increased, hepatocyte, minimal (incidence): 5/5 and 5
  Liver: hypertrophy, hepatocyte, marked (incidence): 5
  Liver: infiltrate, mononuclear cell, mild (incidence): 1/5 and 1
  Liver: infiltrate, mononuclear cell, minimal (incidence): 2/5 and 2
  Liver: necrosis, mild (incidence): 2/5 and 2
  Liver: necrosis, minimal (incidence): 3/5 and 3
  Liver: pigment macrophage, minimal (incidence): 4/5 and 4
  Spleen: decreased cellularity, lymphocyte, mild (incidence): 2/5 and 2
B6C3F1 mice; 2.5% PFHxS, 28 days
  Liver: bile, increased, hepatocyte, minimal (incidence): 5/5 and 5
  Liver: hypertrophy, hepatocyte, marked (incidence): 5
  Liver: infiltrate, mononuclear cell, mild (incidence): 0
  Liver: infiltrate, mononuclear cell, minimal (incidence): 2/5 and 2
  Liver: necrosis, mild (incidence): 1/5 and 1
  Liver: necrosis, minimal (incidence): 4/5 and 4
  Liver: pigment macrophage, minimal (incidence): 5/5 and 5
  Spleen: decreased cellularity, lymphocyte, mild (incidence): 4/5 and 4
B6C3F1 mice; 5% PFHxS, 28 days
  Liver: bile, increased, hepatocyte, minimal (incidence): 5/5 and 5
  Liver: hypertrophy, hepatocyte, marked (incidence): 5
  Liver: infiltrate, mononuclear cell, mild (incidence): 0
  Liver: infiltrate, mononuclear cell, minimal (incidence): 1/5 and 1
  Liver: necrosis, mild (incidence): 1/5 and 1
  Liver: necrosis, minimal (incidence): 4/5 and 4
  Liver: pigment macrophage, minimal (incidence): 4/5 and 4
  Spleen: decreased cellularity, lymphocyte, mild (incidence): 5/5 and 5
B6C3F1 mice; PFHxS dermal exposure
  Skin irritation at the site of application: no skin irritation
B6C3F1 mice; PFHxS dermal, 28 days
  Skin histopathology at the dosing site: No microscopic abnormalities; also recorded: no histopathological changes
NK cell function
  NK cell function: No significant decreases
liver; 1.25% PFHxS, 28 days
  Liver Cyp7a1 gene expression: Decreases
liver; 1.25% and 2.5% PFHxS, 28 days
  Liver Pparδ gene expression: decrease
liver; 1.25% and 5% PFHxS, 28 days
  Liver Pparγ gene expression: increase
liver; 1.25-5% PFHxS, 28 days
  Liver Pparα gene expression: No change
liver; 2.5% PFHxS, 28 days
  Liver Apoa1 gene expression: Decreases
  Liver Serpine1 gene expression, fold increase: 52 fold
liver; 5% PFHxS, 28 days
  Liver Acox1 gene expression, fold increase: 6.7 fold
  Liver Avpr1a gene expression: Decreases
  Liver Cd36 gene expression, fold increase: 23 fold
  Liver Cpt1b gene expression, fold increase: 33 fold
  Liver Cyp4a10 gene expression, fold increase: 22 fold
  Liver Ehhadh gene expression, fold increase: 61 fold
  Liver Lpl gene expression, fold increase: 30 fold
  Liver Pla2g12a gene expression, fold increase: 16 fold
liver; [4]
  Liver Acox1 gene expression, fold increase: ~ 6 fold
  Liver Ehhadh gene expression, fold increase: ~ 50 fold
liver; [5]
  Liver Cd36 gene expression, fold increase: ~ 25 fold
  Liver Lpl gene expression, fold increase: ~ 25 fold
